Published values of several laboratories.
Compare with care: the assays were run in different laboratories.
Target: Rhodopsin kinase GRK1 (GRK1, Homo sapiens, UniProt Q15835)
Sequence (Q15835 1-563, as in one of the studies): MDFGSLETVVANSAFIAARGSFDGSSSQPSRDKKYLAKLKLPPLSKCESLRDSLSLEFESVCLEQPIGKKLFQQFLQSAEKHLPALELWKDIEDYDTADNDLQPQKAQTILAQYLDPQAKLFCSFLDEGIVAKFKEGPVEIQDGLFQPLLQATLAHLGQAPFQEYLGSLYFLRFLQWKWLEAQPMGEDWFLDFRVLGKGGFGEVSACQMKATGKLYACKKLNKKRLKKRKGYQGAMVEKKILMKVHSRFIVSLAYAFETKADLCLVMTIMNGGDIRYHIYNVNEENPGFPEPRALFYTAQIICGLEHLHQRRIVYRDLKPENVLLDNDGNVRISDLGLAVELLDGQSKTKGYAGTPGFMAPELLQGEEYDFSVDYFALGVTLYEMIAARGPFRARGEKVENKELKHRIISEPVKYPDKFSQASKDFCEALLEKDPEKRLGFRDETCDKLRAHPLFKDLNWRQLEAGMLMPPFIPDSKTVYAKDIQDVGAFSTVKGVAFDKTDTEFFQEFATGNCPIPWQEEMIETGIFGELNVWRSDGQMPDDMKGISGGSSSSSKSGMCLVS

For C1=C/COCc2cc(ccc2OCCN2CCCC2)Nc2nccc(n2)-c2cccc(c2)COC/1, the remaining binding was 94% (binding; 0.1 µM).
With CCCCC(=O)Nc1ccc(-c2ccc3ncn(CCC)c(=O)c3c2)cn1 the remaining binding was 96% (binding; competition with immobilised ligand; 0.5 µM).
For C[C@H]1CC[C@H](n2c3cnccc3c3cnc(Nc4ccc5c(n4)CCN(C(=O)CO)C5)nc32)CC1, the remaining signal was 100% (cell-free assay; 1 µM).
For C=CC(=O)N1CCC([C@@H]2CCNc3c(C(N)=O)c(-c4ccc(Oc5ccccc5)cc4)nn32)CC1, the inhibition was 34% (enzyme activity; inhibitor; 1 µM).
The remaining binding of COc1ccc2[nH]c3c4[nH]c5ccc(OC)cc5c4c4c(c3c2c1)C(=O)NC4=O is reported as 95% (binding; 1 µM).
With CO[C@@H]1[C@H](N(C)C(=O)c2ccccc2)C[C@H]2O[C@]1(C)n1c3ccccc3c3c4c(c5c6ccccc6n2c5c31)C(=O)NC4 the inhibition was 94% (enzyme activity; inhibitor; 1 µM).
The activity vs control of CC(C)S(=O)(=O)c1ccc2nccc(Nc3ccc4sc(C5CCCC5)nc4c3)c2c1 is reported as 112% (enzyme activity; inhibitor; 1 µM).
For COc1ccc2oc(-c3ccc4nc(N)oc4c3)c/c(=N\c3ccccc3NC(=O)CCN)c2c1, the remaining binding was 98% (binding; 1 µM).
